# Compound activity (PubChem)
# eIF2B yeast act: GCN4-lacZ reporter reduction in eIF2B-epsilon mutant yeast, primary screen, S. cerevisiae, eIF2B-epsilon R284H, Beta-Glo luminescence. inhibition, % at 25 µM (by protocol). actives 0.91% (n = 27,000). AID 688, 2007;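 active = mutant luminescence inhibited past about 50% while wild type luminescence and mutant growth stay under set limits, limit read from the data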
#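 Material: yeast eIF2B-epsilon R284H mutant carrying GCN4–beta-galactosidase fusion. Medium: YPD yeast growth medium. Incubation: 16 h growth with compound at 30 °C, 90 min Beta-Glo step. Signal: Beta-Glo luminescence plus absorbance at 595 nm. Evaluation: % inhibition of reporter signal and growth versus controls. Doses: 25 µM single dose.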
# Yeast growth tox: yeast growth toxicity, wild-type and mutant, primary screen, cytotoxicity control for eIF2B function restoration project, wild-type and eIF2Bepsilon R284H mutant, A595 | S. cerevisiae wild-type growth, A595 turbidity, 16 h | growth inhibition, % at 25 µM (by protocol) | actives 0.3% (n = 30,000);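 active = mutant and wild-type yeast strains alike exhibit over 30% growth inhibition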
#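 Test system: Wild-type and eIF2Bepsilon-R284H mutant S. cerevisiae, screened separately | Dosing: Single 25 µM compound dose in 0.2% DMSO | Schedule: 16 h compound exposure during growth at 30 °C | Detection: A595 turbidity | Evaluation: Growth inhibition (%) versus cell controls and blanks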
# Numbers stand for hits; 0 = inactive; - = not tested or not shown; ! = repeats disagree. Most compounds without a hit are left out; they make up all but 1% or so of the library.
SMILES,eIF2B yeast act,Yeast growth tox
CCOC(=O)C(C(=O)OCC)C(C(=O)OCC)N1CCOCC1 (stereo not drawn),0,32.7
Cc1cc(C)c(S(=O)(=O)N2CCC(C(=O)NCc3ccc(Cl)cc3Cl)CC2)c(C)c1,-,82.3
Cc1ccc(N2CC(C(=O)Nc3nccs3)CC2=O)cc1Cl (stereo not drawn),-,0
Cc1ccc(N/C(CSC(N)=O)=N/S(=O)(=O)c2ccccc2)cc1,-,0
Cc1ccc(C)c(N2CCN(S(=O)(=O)c3ccc4[nH]c(=O)c(=O)[nH]c4c3)CC2)c1,57.2,0
O=C(NC1CCCCC1)NC1CC2CCC(C1)N2C(=O)NC1CCCCC1 (stereo not drawn),-,0
COC(=O)c1ccccc1NC(=O)CN1C(=O)c2ccccc2S1(=O)=O,0,0
Cn1c(=O)[nH]c(=O)c2c1nc(SCC(O)CO)n2Cc1ccccc1Cl (stereo not drawn),60.9,0
CCOC(=O)C1=C(C)NC(SCc2cc(=O)[nH][nH]2)=C(C#N)C1c1cccs1 (stereo not drawn),55.8,0
Cc1ccc(C)c(N2CCN(S(=O)(=O)c3ccc4c(c3)CCC(=O)N4)CC2)c1,0,0
COc1ccc(C)cc1N(C(=O)CNC(=O)c1ccco1)C(C(=O)NC1CCCC1)c1cccnc1 (stereo not drawn),0,0
COC(=O)Cn1c2ccc(OC)cc2c2nc3ccccc3nc21,53.1,0
CN1CCN(CCC(=O)Nc2ccc3c(c2)OCO3)CC1,55.6,0
Cc1ccc(-c2nc3cc(C)ccc3o2)cc1,0,0
CCCc1ccc(Oc2c(-c3ccc(O)c(C)c3O)n[nH]c2C)cc1,0,81.4
O=C(c1ccc(N2C(=O)CCC2=O)cc1)N1CCOCC1,0,0
COc1ccccc1Nc1nc(C)cc(C)c1C(N)=O,52.1,0
CC1Cc2ccccc2N1C(=O)c1cc2c(=O)n3ccccc3nc2n1C (stereo not drawn),0,0
CCOC(=O)/C=c1\sc2n(c1=O)CCN=2,0,0
O=c1/c(=C/c2ccc(O)cc2)sc2n1CCCN=2,78.8,0
CN(C)c1nc(N(C)C)nc(N(C#N)CCOc2ccccc2)n1,50.4,-
O=C(Nc1ccc(Cl)c(Cl)c1)C1CC(=O)N(c2ccc(Br)cc2)C1 (stereo not drawn),0,79.2
Clc1ccc(-c2nn3c(-c4cccc(Cl)c4)nnc3s2)cc1,0,0
COc1cc(/C=C/C(=O)N(C)c2ccccc2C(=O)O)cc(OC)c1OC,0,0
Cc1ccccc1OCc1nnc(SCC(=O)Nc2ccc(N3CCOCC3)c(Cl)c2)n1C,0,0
SMILES,eIF2B yeast act,Yeast growth tox
CNC(=O)CCCc1nc(-c2ccccc2Cl)no1,0,0
C/C(=C\C(=O)c1ccccc1)Nc1ccc(O)cc1,0,0
Nc1nnc(SC2CC(=O)N(c3ccccc3)C2=O)s1 (stereo not drawn),0,61.9
C=CCOC(=O)C1=C(C)NC(SC)=C(C#N)C1c1cccs1 (stereo not drawn),0,0
COc1ccc(C2NC(=O)NC(C)=C2C(C)=O)cc1 (stereo not drawn),51.5,0
Cc1nn2c(=O)nc3sc4c(c3c2[nH]c1=O)CCCC4,-,0
CCC(Sc1nc2sc(C(=O)OC)c(C)c2c(=O)n1N)C(=O)N(CC)CC (stereo not drawn),0,0
COc1cccc(CNC(=O)c2ccc(NC(=O)C3CCCO3)cc2)c1 (stereo not drawn),0,0
Cc1ccc(NC(=O)c2noc3c2CCCCC3)cc1C,0,0
[N-]=[N+]=CC(=O)C(Cc1ccccc1)N1C(=O)c2ccccc2C1=O (stereo not drawn),0,0
COc1ccc(N2C(=O)CC(Sc3nc(C)cc(C)c3C#N)C2=O)cc1 (stereo not drawn),0,-
Fc1ccc(SCCc2ccncc2)cc1,-,58.6!
COCC(=O)Nc1cc(OC)c(Cl)cc1OC,55.1,0
COCC(N)(c1ccccc1)c1nc2ccccc2n1C (stereo not drawn),0,0
Cc1ccc(C)c(NC(=S)N2CCC(N(C)CC3CCCO3)CC2)c1 (stereo not drawn),0,0
Cn1c(=O)c2c(-c3ccccc3F)c3c(nc2n(C)c1=O)-c1ccccc1C3O (stereo not drawn),-,0
CC1(C)Cc2c(c(=S)nc(-c3ccccc3)n2CCOCCO)CO1,51.4,0
CCn1nc(CC(=O)Nc2ccc(-n3cnnn3)c(OC)c2)c2ccccc2c1=O,0,0
COC(=O)c1cc2c(=O)n3ccccc3nc2n(C)c1=N,0,31.9
Cc1cccc(-n2c(O)c(C=Nc3c(C)n(C)n(-c4ccccc4)c3=O)c3ccccc3c2=O)n1,0,0
CCN1CCn2c1nc(N1CCOCC1)nc2=O,0,0
Cc1nn(-c2ccccc2)c2c1C(c1c(C)[nH]c(C#N)c1C)C(C#N)=C(N)O2 (stereo not drawn),52.7,0
